Test results taken from publication PMC10432884 (Clinical and Translational Science, 2023).

Assay: MAD phase pharmacokinetics
Type: in vivo, human
Conditions: for AUC / Cmax / concentration at 11 day / concentration at 12 day / concentration at 13 day / concentration at 14 day / Tmax / concentration at 1 day: human, plasma, oral; for AUC: AUC τ; for Cmax: C max; for concentration at 11 day / concentration at 12 day / concentration at 13 day / concentration at 14 day / concentration at 1 day: C trough; for concentration at 11 day: day 11; for concentration at 12 day: day 12; for concentration at 13 day: day 13
Outline: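 MAD phase, 2–15 mg q.d. oral for 14 days. Plasma was sampled predose daily and 15 min–48 h on days 1 and 14. Urine was pooled over 24 h on days 1 and 14. One CSF sample was taken 3 h postdose on day 7 (10 mg cohort). All matrices were assayed by validated LC-MS/MS. Derived: Cmax, Tmax, t1/2, AUCτ, Ctrough, peak-to-trough ratio, accumulation ratios, and CSF/plasma ratio corrected for protein binding. Results reported as geometric means (95% CI) and medians.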

[1] = 2 mg, GeoMean, MAD 2 mg q.d., day 14
[2] = 2 mg, Median, MAD 2 mg q.d., day 14
[3] = 5 mg, GeoMean, MAD 5 mg q.d., day 1
[4] = 5 mg, GeoMean, MAD 5 mg q.d., day 14
[5] = 5 mg, Median, MAD 5 mg q.d., day 1
[6] = 5 mg, Median, MAD 5 mg q.d., day 14
[7] = 10 mg, GeoMean, MAD 10 mg q.d., day 1
[8] = 10 mg, GeoMean, MAD 10 mg q.d., day 14
[9] = 10 mg, Median, MAD 10 mg q.d., day 1
[10] = 10 mg, Median, MAD 10 mg q.d., day 14
[11] = 15 mg, GeoMean, MAD 15 mg q.d., day 1
[12] = 15 mg, GeoMean, MAD 15 mg q.d., day 14
[13] = 15 mg, Median, MAD 15 mg q.d., day 1
[14] = 15 mg, Median, MAD 15 mg q.d., day 14

With `Fc1ccccc1Cc1nc(-c2nc(C(F)(F)F)n[nH]2)cn2ccnc12` [zagociguat, 8‐(2‐fluorobenzyl)‐6‐(3‐(trifluoromethyl)‐1H‐1,2,4‐triazol‐5‐yl)imidazo[1,2‐a]pyrazine] the AUC (both, 2 mg, Median, MAD 2 mg q.d., day 1) was 4520 ng·h/mL, the AUC (both, 2 mg, Median, MAD 2 mg q.d., day 14) was 17000 ng·h/mL and the Cmax (2 mg, GeoMean, MAD 2 mg q.d., day 1) was 260 ng/mL. For the same compound, the Cmax [1] was 880 ng/mL, the Cmax (2 mg, Median, MAD 2 mg q.d., day 1) was 268 ng/mL and the Cmax [2] was 888 ng/mL. The concentration at 11 day (2 mg, GeoMean, MAD 2 mg q.d.) was 587 ng/mL, the concentration at 12 day (2 mg, GeoMean, MAD 2 mg q.d.) was 593 ng/mL and the concentration at 13 day (2 mg, GeoMean, MAD 2 mg q.d.) was 616 ng/mL. The concentration at 14 day [1] was 624 ng/mL, the concentration at 11 day (2 mg, Median, MAD 2 mg q.d.) was 579 ng/mL and the concentration at 12 day (2 mg, Median, MAD 2 mg q.d.) was 584 ng/mL. The concentration at 13 day (2 mg, Median, MAD 2 mg q.d.) was 610 ng/mL, the concentration at 14 day [2] was 632 ng/mL and the Tmax (2 mg, T max, Median, MAD 2 mg q.d., day 1) was 1 h. For the same compound, the Tmax (2 mg, T max, Median, MAD 2 mg q.d., day 14) was 1 h, the AUC [3] was 11000 ng·h/mL and the AUC [4] was 42100 ng·h/mL. The AUC [5] was 11500 ng·h/mL, the AUC [6] was 43900 ng·h/mL and the Cmax [3] was 602 ng/mL. The Cmax [4] was 2080 ng/mL, the Cmax [5] was 597 ng/mL and the Cmax [6] was 2230 ng/mL. The concentration at 1 day [3] was 389 ng/mL, the concentration at 11 day (5 mg, GeoMean, MAD 5 mg q.d.) was 1480 ng/mL and the concentration at 12 day (5 mg, GeoMean, MAD 5 mg q.d.) was 1500 ng/mL. It also gave a concentration at 13 day (5 mg, GeoMean, MAD 5 mg q.d.) of 1510 ng/mL, a concentration at 14 day [4] of 1540 ng/mL and a concentration at 1 day [5] of 410 ng/mL. The concentration at 11 day (5 mg, Median, MAD 5 mg q.d.) was 1540 ng/mL, the concentration at 12 day (5 mg, Median, MAD 5 mg q.d.) was 1580 ng/mL and the concentration at 13 day (5 mg, Median, MAD 5 mg q.d.) was 1580 ng/mL. The concentration at 14 day [6] was 1640 ng/mL, the Tmax (5 mg, T max, Median, MAD 5 mg q.d., day 1) was 2 h and the Tmax (5 mg, T max, Median, MAD 5 mg q.d., day 14) was 3 h. For the same compound, the AUC [7] was 20100 ng·h/mL, the AUC [8] was 76800 ng·h/mL and the AUC [9] was 21500 ng·h/mL. It also gave an AUC [10] of 82100 ng·h/mL, a Cmax [7] of 1070 ng/mL and a Cmax [8] of 3910 ng/mL. The Cmax [9] was 1140 ng/mL, the Cmax [10] was 4050 ng/mL and the concentration at 1 day [7] was 751 ng/mL. For the same compound, the concentration at 11 day (10 mg, GeoMean, MAD 10 mg q.d.) was 2760 ng/mL, the concentration at 12 day (10 mg, GeoMean, MAD 10 mg q.d.) was 2910 ng/mL and the concentration at 13 day (10 mg, GeoMean, MAD 10 mg q.d.) was 2840 ng/mL. It also gave a concentration at 14 day [8] of 2850 ng/mL, a concentration at 1 day [9] of 750 ng/mL and a concentration at 11 day (10 mg, Median, MAD 10 mg q.d.) of 3090 ng/mL. It also gave a concentration at 12 day (10 mg, Median, MAD 10 mg q.d.) of 3240 ng/mL, a concentration at 13 day (10 mg, Median, MAD 10 mg q.d.) of 3190 ng/mL and a concentration at 14 day [10] of 2820 ng/mL. The Tmax (10 mg, T max, Median, MAD 10 mg q.d., day 1) was 3 h, the Tmax (10 mg, T max, Median, MAD 10 mg q.d., day 14) was 2.2 h and the AUC [11] was 31300 ng·h/mL. For the same compound, the AUC [12] was 116000 ng·h/mL, the AUC [13] was 30100 ng·h/mL and the AUC [14] was 112000 ng·h/mL. For the same compound, the Cmax [11] was 1620 ng/mL, the Cmax [12] was 5850 ng/mL and the Cmax [13] was 1530 ng/mL. It also gave a Cmax [14] of 5800 ng/mL, a Tmax (15 mg, T max, Median, MAD 15 mg q.d., day 1) of 3 h and a Tmax (15 mg, T max, Median, MAD 15 mg q.d., day 14) of 3.5 h. The Tmax (Median observed T max, range, MAD all doses, days 1 and 14) was 1 to 3.5 h and the Drug accumulation (treatment period of 14 days) was “moderate drug accumulation”.
